How the values were obtained:
[1] = biological target: T1, C-C chemokine receptor type 2 (Homo sapiens, UniProt P41597); assay: Displacement of [125I]-CCL2 from human CCR2 expressed in U2OS cells at 1 uM incubated for 150 mins by scintillation spectrometry; format: cell-based
Outline: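 Membranes (15 µg protein) from U2OS cells stably expressing human CCR2 were incubated with 0.1 nM 125I-CCL2 for 150 min at 37 C. Buffer was 50 mM Tris-HCl pH 7.4 with 5 mM MgCl2 and 0.1% CHAPS. Test compound was 1 µM and nonspecific binding was defined with 10 µM INCB3344. Bound ligand was separated by filtration on PEI-coated GF/B filters and counted by scintillation. Result given as % displacement.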
Target sequence in this assay (P41597 whole entry, looked up): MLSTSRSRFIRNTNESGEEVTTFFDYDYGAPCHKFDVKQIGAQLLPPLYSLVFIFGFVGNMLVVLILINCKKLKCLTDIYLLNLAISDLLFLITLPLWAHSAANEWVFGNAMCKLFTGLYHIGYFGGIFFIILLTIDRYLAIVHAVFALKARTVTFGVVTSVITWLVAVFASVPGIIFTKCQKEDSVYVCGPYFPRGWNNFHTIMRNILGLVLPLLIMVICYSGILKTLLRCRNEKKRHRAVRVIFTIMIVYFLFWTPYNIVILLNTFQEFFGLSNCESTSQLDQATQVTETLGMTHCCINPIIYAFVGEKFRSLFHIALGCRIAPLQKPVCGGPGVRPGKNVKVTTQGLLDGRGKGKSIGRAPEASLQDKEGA

[2] = biological target: T1, C-C chemokine receptor type 2; assay: Antagonist activity against human CCR2B expressed in Chem-1 cells assessed as inhibition of human CCL2-induced intracellular calcium flux incubated for 10 mins by Fluo-4 AM dye based intracellular calcium flux assay; format: functional, cell-based
Target sequence in this assay (P41597 whole entry): as the sequence (P41597 whole entry, looked up) above

[3] = biological target: C-C chemokine receptor type 2 (Mus musculus, UniProt P51683); assay: Antagonist activity against mouse CCR2B expressed in human U2OS cells co-expressing beta-arrestin assessed as inhibition of mouse CCL2-induced beta-arrestin recruitment pre-incubated for 10 mins before mouse CCL2 stimulation for 90 mins by luminescence based assay; format: cell-based
C-C chemokine receptor type 2 (Mus musculus, UniProt P51683), sequence (P51683 whole entry): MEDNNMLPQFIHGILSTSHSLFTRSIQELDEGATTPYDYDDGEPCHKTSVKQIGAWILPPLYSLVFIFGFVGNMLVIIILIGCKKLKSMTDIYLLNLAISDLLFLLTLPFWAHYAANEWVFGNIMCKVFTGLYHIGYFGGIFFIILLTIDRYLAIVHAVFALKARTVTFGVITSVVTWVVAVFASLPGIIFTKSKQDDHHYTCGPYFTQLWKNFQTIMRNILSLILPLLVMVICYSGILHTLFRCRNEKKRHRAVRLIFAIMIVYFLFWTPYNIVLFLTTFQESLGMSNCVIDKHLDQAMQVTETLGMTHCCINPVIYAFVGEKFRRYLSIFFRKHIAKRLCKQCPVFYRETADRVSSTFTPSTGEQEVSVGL

[4] = biological target: T1, C-C chemokine receptor type 2; assay: Displacement of [125I]-CCL2 from human CCR2 expressed in U2OS cells incubated for 150 mins by scintillation spectrometry; format: cell-based
Target sequence in this assay (P41597 whole entry): as the sequence (P41597 whole entry, looked up) above

| Structure (SMILES) | inhibition [1] [%] | IC50 [2] [µM] | IC50 [3] [µM] | Ki [4] [µM] |
| --- | --- | --- | --- | --- |
| COc1ccc2c(c1)CCOC21CCN(CCC(C(=O)NCc2cc(F)cc(C(F)(F)F)c2)c2ccc(F)cc2)CC1 (stereo not given) | -7 | 0.353 | 4.63 | – |
| COc1ccc2c(c1)CCOC21CCN(CCCC(=O)NCc2cc(F)cc(C(F)(F)F)c2)CC1 | -1 | 0.318 | > 30 | – |
| CC1Cc2ccccc2C2(CCN(CCCC(=O)NCc3cc(F)cc(C(F)(F)F)c3)CC2)O1 (stereo not given) | -10 | 12 | > 30 | – |
| CC1Cc2ccccc2C2(CCN(CCC(C(=O)NCc3cc(F)cc(C(F)(F)F)c3)c3ccc(F)cc3)CC2)O1 (stereo not given) | 9 | 1.6 | 8.01 | – |
| CC1Cc2ccccc2C2(CCN(CCC(C(=O)NCc3cc(C(F)(F)F)cc(C(F)(F)F)c3)c3ccc(F)cc3)CC2)O1 (stereo not given) | 0 | 0.462 | 3.67 | – |
| O=C(CCCN1CCC2(CC1)OCCc1ccccc12)NCc1cc(F)cc(C(F)(F)F)c1 | 4 | 0.18 | > 30 | – |
| CC1Cc2ccccc2C2(CCN(CCCC(=O)NCc3cc(C(F)(F)F)cc(C(F)(F)F)c3)CC2)O1 (stereo not given) | – | 7.54 | 7.9 | – |

Results, then the compound that gave them:

| inhibition [1] [%] | IC50 [2] [µM] | IC50 [3] [µM] | Ki [4] [µM] | Structure (SMILES) |
| --- | --- | --- | --- | --- |
| 25 | 0.089 | 11.2 | – | O=C(NCc1cc(C(F)(F)F)cc(C(F)(F)F)c1)C(CCN1CCC2(CC1)OCCc1ccccc12)c1ccc(F)cc1 (stereo not given) |
| 7 | 0.173 | 3.63 | – | O=C(NCc1cc(F)cc(C(F)(F)F)c1)C(CCN1CCC2(CC1)OCCc1ccccc12)c1ccc(F)cc1 (stereo not given) |
| – | 0.163 | 4.16 | – | COc1ccc2c(c1)CCOC21CCN(CCC(C(=O)NCc2cc(C(F)(F)F)cc(C(F)(F)F)c2)c2ccc(F)cc2)CC1 (stereo not given) |
| – | 0.017 | 3.3 | – | O=C(NCc1cc(C(F)(F)F)cc(C(F)(F)F)c1)C(CCN1CCC2(CC1)OCCc1ccccc12)C1CC1 (stereo not given) |
| – | 6.1 | > 30 | – | O=C(NCc1cc(F)cc(C(F)(F)F)c1)C(CCN1CCC2(CC1)OCCc1cc(O)ccc12)c1ccc(F)cc1 (stereo not given) |
| 1 | 1.24 | 18 | – | COc1ccc2c(c1)CCOC21CCN(CCCC(=O)NCc2cc(C(F)(F)F)cc(C(F)(F)F)c2)CC1 |
| – | – | 23 | 0.002 | Cc1ccc(-c2ccc3c(c2)C=C(C(=O)Nc2ccc(C[N+](C)(C)C4CCOCC4)cc2)CCC3)cc1 |
| 10 | 0.684 | 24 | – | O=C(CCCN1CCC2(CC1)OCCc1ccccc12)NCc1cc(C(F)(F)F)cc(C(F)(F)F)c1 |

Source: ChEMBL document CHEMBL3588778, “Synthesis and biological evaluation of spirocyclic antagonists of CCR2 (chemokine CC receptor subtype 2)” (Bioorg Med Chem, 2015)
